Shown are actives, neighbours in structure and some others; about 1.8% of the full set was active somewhere.
CAL PDZ FP-1: blocks peptide binding to the human CAL PDZ domain. purified CAL PDZ, TMR-peptide fluorescence polarization, 1 h. inhibition, % at 24.9 µM. AID 602252. Q9HD26. 0.92% of 300,000 active;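 active = mean inhibition of at least 30% with at least half of replicates also reaching 30%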;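 also: 0% = DMSO neutral control and 100% = excess unlabeled competitor peptide PRC23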
DDE Tn7 FP inh: inhibitors of Tn7 peptide binding to human fibrin DD(E) | P02675 | FP displacement of FITC-Tn7 peptide from fibrin DD(E); 0% = median of compound wells per plate | inhibition, % at 8.3 µM | 0.13% of 370,000 active | AID 720508;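 active = inhibition above the mean of compounds falling within the control limits plus 3 SD of them, cut at about 14% in these data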;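 also: 0% = plate median of compound wells and 100% = 10 µM Aha-Tn7 peptide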
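Assay system: human fibrin DD(E) protein / Input: 2 µM fibrin DD(E) / Benchmarks: high control of 10 µM Aha-Tn7 peptide / Measured by: fluorescence polarization of the labelled Tn7 tracer / Medium: Tris buffer with calcium and detergent, pH 7.8 / Timing: 10 min compound pre-incubation, 3 h probe incubation at room temperature / Repeats: one replicate per compound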
DDE Tn6 FP inh: inhibitors of Tn6 peptide binding to human fibrin DD(E); inhibition, % at 8.3 µM; AID 720509; 0.21% of 370,000 active; Fibrin DD(E) TRITC-Tn6 fluorescence polarization displacement;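 active = inhibition above a per-campaign cutoff: mean of compounds within control limits plus 3 SD, cut at about 15% in these data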;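 also: 0% = median of all compound wells on the plate and 100% = blocking peptide control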
CAL PDZ FP-2: inhibitors of human CAL PDZ peptide binding; Q9HD26; purified CAL PDZ, TMR-peptide fluorescence polarization, 1 h; inhibition, % at 20 µM; 0.02% of 330,000 active; AID 504414;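 active = highest replicate inhibition of at least 40%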;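 also: plate controls were DMSO neutral control wells for no effect and unlabeled competitor peptide control wells for full effect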
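Test system: purified CerCALP PDZ construct; Compound dosing: one concentration, 20 µM compound; Also added: TMR-labelled reporter peptide T*-PRC34 bound in PDZ groove; Read-out: inhibition from polarization loss; Controls: unlabelled peptide and DMSO controls; Signal: FP readout, S and P plane fluorescence; Incubation: 1 h at RT.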
GRK2 aptamer HTS: inhibitors of human GRK2 displacing RNA aptamer; P25098; bead flow cytometry, FAM-aptamer displacement from GRK2; inhibition of aptamer binding, % at 10 µM; 0.59% of 330,000 active; AID 488847;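 active = inhibition of aptamer binding above 40%, roughly 3 SD of noise, on plates passing a quality check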;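 also: median bead fluorescence of bound FAM aptamer so fluorescent compounds give negative values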
Target sequence (P25098 whole entry, looked up): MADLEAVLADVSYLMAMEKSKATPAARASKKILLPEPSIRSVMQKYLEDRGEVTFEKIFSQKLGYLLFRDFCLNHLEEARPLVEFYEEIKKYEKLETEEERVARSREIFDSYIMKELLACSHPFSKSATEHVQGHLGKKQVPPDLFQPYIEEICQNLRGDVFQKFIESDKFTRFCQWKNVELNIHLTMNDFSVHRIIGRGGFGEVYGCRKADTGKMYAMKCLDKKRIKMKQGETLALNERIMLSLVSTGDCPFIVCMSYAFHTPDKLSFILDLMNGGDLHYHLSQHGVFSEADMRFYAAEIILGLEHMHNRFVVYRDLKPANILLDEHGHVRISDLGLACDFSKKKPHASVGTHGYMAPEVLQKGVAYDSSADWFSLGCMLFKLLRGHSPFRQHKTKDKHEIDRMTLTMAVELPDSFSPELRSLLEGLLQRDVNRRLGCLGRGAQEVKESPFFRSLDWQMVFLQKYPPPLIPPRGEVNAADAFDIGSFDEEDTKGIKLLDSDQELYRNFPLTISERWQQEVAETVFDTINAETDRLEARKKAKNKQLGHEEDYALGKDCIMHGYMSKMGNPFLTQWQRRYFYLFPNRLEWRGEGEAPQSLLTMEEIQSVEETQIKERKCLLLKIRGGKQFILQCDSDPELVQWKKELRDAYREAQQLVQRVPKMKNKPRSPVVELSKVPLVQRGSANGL
ARNT-TACC3 inh: ARNT/TACC3 interaction disruption | Q9Y6A5 | AlphaScreen His-ARNT PAS-B/GST-TACC3 binding, luminescence; TACC3 fragment carries E629A point mutation | inhibition, % at 9.99 µM | 0.66% of 390,000 active;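 active = mean inhibition of replicates at least 50% and at least half of replicates each reaching 50%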;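 also: 0% = complete ARNT plus TACC3 wells and 100% = ARNT alone without TACC3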
DDE Tn7 confirm: confirmation of inhibitors of Tn7 binding to human fibrin DD(E); FP displacement of TRITC-Tn7 peptide from DD(E); 0% set at plate's compound-well median; 5% of 460 active; shares compounds with DDE Tn7 FP inh; inhibition, % at 8.3 µM;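 active = inhibition above the campaign cutoff, the mean of compounds within control limits plus 3 SD, cut at about 14% in these data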;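 also: 100% = median FP of high control wells holding Aha-Tn7 inhibitor peptide; displacers lower polarization since freed probe rises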
DDE Tn7 FP ctr: counter-screen hit for Tn7 peptide-fibrin DD(E) binding disruption; shares compounds with DDE Tn7 FP inh; TRITC-Tn7 probe displacement, fluorescence polarization; inhibition, % at 8.3 µM; 3% of 460 active; AID 720633;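 active = inhibition above the cutoff, the mean of compounds lying between the control bounds plus 3 SD of those compounds, cut at about 17% in these data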;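 also: 0% = median of compound sample wells and 100% = excess unlabeled Aha-Tn7 peptide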
Starred values were filed as active, the others as inactive; . = no result shown.

SMILES	CAL PDZ FP-1	DDE Tn7 FP inh	DDE Tn6 FP inh	CAL PDZ FP-2	GRK2 aptamer HTS	ARNT-TACC3 inh	DDE Tn7 confirm	DDE Tn7 FP ctr
Cn1c(=O)c(Nc2ccc(O)cc2)c2c3c(cccc31)C(=O)c1ccccc1-2	-4.2	15.5*	3.3	1.3	2.0	10.4	9.4	4.6
C[C@@]12CCC=C[C@H]1[C@H](c1ccc(/C=C/c3ccccc3)cc1F)N(Cc1ccccc1)C2=O	-4.0	15.9*	10.5	0.4	0.0	2.7	7.5	2.7
CN1CCN(CCCOc2ccc(-c3ccccc3)cc2)CC1	15.3	9.4	10.0	-0.6	0.0	-7.0	.	.
CC(C)c1nc(C#N)c(NN)o1	.	13.8*	-3.1	-1.2	0.0	5.5	-6.7	-9.2
O=C(NC(=O)c1ccc(C(F)(F)F)cc1)Nc1ccc(-c2cnco2)cc1	-3.7	14.2*	-0.1	-0.3	.	2.1	-1.8	-2.6
O=C(CNc1n[nH]c(=O)[nH]c1=O)N/N=C/c1ccccc1	.	15.3*	2.6	.	6.0	.	4.6	4.3
CC(C)c1ccc(CN2C(=O)c3ccccc3S2(=O)=O)cc1	-1.4	-2.3	-1.4	-0.6	4.0	20.8	.	.
C[C@@H]1CCCCO[C@H](CN(C)Cc2ccc(Cl)c(Cl)c2)[C@@H](C)CN([C@@H](C)CO)C(=O)c2cc(NS(C)(=O)=O)ccc2O1	.	.	.	.	.	1.6	.	.
COCCNC(=O)COC(=O)c1ccc(S(=O)(=O)N2CCOCC2)cc1	-4.0	16.2*	0.1	-0.7	2.0	-4.8	2.3	3.0
Cc1ccc(NC(=O)CC(C)c2ccccc2)cc1S(=O)(=O)N1CCOCC1 (stereo not drawn)	-5.2	-0.7	-0.1	-0.4	0.0	-0.2	.	.
O=C(NC1CCCCC1)c1cc(-c2ccc(F)cc2)on1	-0.8	-2.2	-0.6	-2.7	2.0	-4.3	.	.
O=C(CN1CCN(c2ccccc2)CC1)Nc1ccccc1Cl	0.5	6.2	1.6	-2.5	0.0	.	.	.
COc1ccccc1CN1C[C@@H]2C[C@@H](c3ccccc3C)N3CCC[C@@]23C1=O	-6.5	15.8*	4.0	-2.9	0.0	1.2	-2.3	-4.3
CCN(CC)C(=O)N1CCN(C)CC1	-1.2	14.7*	7.1	0.1	0.0	-4.3	0.2	2.5
C[C@H](CO)N1C[C@H](C)[C@H](CN(C)Cc2ccc(F)cc2)Oc2ncc(-c3cccc(C#N)c3)cc2C1=O	.	.	.	.	.	-1.8	.	.
Cc1ccc2cccnc2c1N	3.9	0.8	-7.5	6.3	2.0	-1.2	.	.
Cc1ccc(N=Cc2ccccc2O)cc1Cl	-3.9	14.6*	6.4	0.1	.	-0.5	4.2	3.2
CCCCNC(=S)N(C)/N=C/c1ccccc1C(=O)O	-1.5	14.4*	0.4	-0.4	0.0	-5.3	-8.6	-7.0
S=c1[nH]ncn1/N=C/c1ccco1	.	6.9	-5.4	.	.	.	.	.
Cc1ccc(CN2CCCCC(NC(=O)C(C)(C)C)C2=O)cc1 (stereo not drawn)	.	-1.1	1.3	.	.	.	.	.
CCC1(C)NC(=O)N(CC(=O)N2N=C(c3ccccc3)CC2c2ccc(OC)cc2)C1=O (stereo not drawn)	.	16.5*	3.0	-0.7	0.0	-9.1	-4.5	-8.8
CCc1ccc(C(C)NC(=O)/C(C#N)=C\c2cn[nH]c2-c2ccccc2)cc1 (stereo not drawn)	-2.7	14.1*	4.5	.	0.0	-1.3	12.5	8.9
O=C(CSc1nnc(CNC(=O)c2ccco2)o1)Nc1cccc(Cl)c1	-3.5	15.7*	1.1	-1.6	3.0	-54.8	-0.7	-3.6
COC(=O)C(CCSC)NC(=O)c1cc2c(n(-c3ccccc3)c1=O)CCCC2=O (stereo not drawn)	-1.4	14.9*	7.9	16.8	0.0	-0.6	6.1	1.1
